{"source": "paper PMC9394215", "about": "(Journal for Immunotherapy of Cancer, 2022)", "key": {"Membrane-bound CD73": {"molecular_target": "T1, Membrane-bound CD73 (Homo sapiens, UniProt P21589)", "T1 sequence (P21589 27-574)": "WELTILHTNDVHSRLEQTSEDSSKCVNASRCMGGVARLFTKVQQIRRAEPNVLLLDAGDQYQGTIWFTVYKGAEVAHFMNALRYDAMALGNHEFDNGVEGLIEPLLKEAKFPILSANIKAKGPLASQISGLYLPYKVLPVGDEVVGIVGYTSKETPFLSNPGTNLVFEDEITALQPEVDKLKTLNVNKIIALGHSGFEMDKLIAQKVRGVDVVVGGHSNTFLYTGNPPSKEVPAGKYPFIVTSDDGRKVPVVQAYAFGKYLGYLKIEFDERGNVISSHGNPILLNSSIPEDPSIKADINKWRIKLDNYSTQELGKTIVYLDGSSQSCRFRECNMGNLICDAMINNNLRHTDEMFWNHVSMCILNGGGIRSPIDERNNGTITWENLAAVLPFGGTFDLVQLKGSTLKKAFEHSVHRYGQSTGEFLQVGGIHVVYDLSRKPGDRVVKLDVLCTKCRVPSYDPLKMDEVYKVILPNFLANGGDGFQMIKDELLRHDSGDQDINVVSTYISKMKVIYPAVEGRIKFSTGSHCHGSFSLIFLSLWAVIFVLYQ", "experiment": "Membrane-bound CD73 inhibition", "assay_type": "biochemical"}, "NPP3": {"molecular_target": "T2, NPP3 (Homo sapiens, UniProt O14638)", "T2 sequence (O14638 31-875 limits assumed)": "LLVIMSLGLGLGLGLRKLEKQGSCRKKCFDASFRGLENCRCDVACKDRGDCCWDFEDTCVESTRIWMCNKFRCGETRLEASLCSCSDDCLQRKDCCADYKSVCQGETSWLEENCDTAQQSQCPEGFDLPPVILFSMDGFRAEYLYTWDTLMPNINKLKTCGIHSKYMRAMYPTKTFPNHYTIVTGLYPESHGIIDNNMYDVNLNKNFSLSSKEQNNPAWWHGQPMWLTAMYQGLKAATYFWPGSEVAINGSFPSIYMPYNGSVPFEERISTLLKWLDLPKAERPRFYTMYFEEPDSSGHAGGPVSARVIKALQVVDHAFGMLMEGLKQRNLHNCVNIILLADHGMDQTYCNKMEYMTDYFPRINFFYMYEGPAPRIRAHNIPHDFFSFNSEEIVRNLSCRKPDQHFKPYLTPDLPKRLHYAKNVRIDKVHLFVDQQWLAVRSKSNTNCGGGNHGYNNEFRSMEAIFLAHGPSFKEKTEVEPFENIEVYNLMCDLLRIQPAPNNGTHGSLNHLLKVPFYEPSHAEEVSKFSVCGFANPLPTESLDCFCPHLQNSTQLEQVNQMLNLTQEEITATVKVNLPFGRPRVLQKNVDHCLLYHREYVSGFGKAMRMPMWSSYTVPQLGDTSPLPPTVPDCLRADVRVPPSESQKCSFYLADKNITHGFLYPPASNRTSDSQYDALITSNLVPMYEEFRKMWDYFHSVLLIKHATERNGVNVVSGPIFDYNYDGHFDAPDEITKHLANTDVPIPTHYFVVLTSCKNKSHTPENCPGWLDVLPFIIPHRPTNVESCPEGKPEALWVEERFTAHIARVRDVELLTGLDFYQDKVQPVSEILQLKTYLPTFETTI", "experiment": "NPP3 assay", "assay_type": "biochemical", "summary_of_the_method": "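Purified soluble NPP3 (95 ng, Sf9-expressed) was incubated with 50 µM (final) test compound, 2% DMSO and 400 µM p-nitrophenyl thymidine 5'-monophosphate. Reactions were stopped with 1 M NaOH, and p-nitrophenolate was read at 400 nm.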"}, "NPP5": {"molecular_target": "T3, NPP5 (Homo sapiens, UniProt Q9UJA9)", "T3 sequence (Q9UJA9 25-431 limits assumed)": "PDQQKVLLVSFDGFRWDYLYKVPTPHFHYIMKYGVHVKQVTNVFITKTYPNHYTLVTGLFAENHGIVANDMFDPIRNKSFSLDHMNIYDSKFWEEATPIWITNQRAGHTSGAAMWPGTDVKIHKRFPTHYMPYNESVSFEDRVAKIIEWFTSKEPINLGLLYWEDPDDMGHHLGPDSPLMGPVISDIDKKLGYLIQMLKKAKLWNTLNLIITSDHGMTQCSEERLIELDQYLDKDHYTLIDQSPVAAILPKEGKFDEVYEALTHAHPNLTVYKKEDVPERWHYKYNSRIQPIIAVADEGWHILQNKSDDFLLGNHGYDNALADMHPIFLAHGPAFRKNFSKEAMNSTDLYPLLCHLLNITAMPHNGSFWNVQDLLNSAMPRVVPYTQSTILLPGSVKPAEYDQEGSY", "experiment": "NPP5 assay", "assay_type": "biochemical", "summary_of_the_method": "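Either CD38 (5 ng) or NPP5 (250 ng) was mixed with 50 µM test compound and 100 µM NAD+ as substrate. For CD38 the reaction buffer was 10 mM HEPES, pH 7.4.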"}, "[1]": {"tested_on": "TNBC (MDA-MB-231) cell membrane preparations", "experiment": "Malachite green assay, ATP hydrolysis by TNBC cell membrane preparations", "assay_type": "biochemical, human", "conditions": "increasing concentrations of ceritinib, 50 µM ATP", "summary_of_the_method": "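Crude membranes came from ~90% confluent MDA-MB-231 or Ma-Mel-65 cells. Cells were homogenised in Tris/EDTA/saccharose/PMSF buffer, pH 7.4, and centrifuged at 1000 g, then 48,000 g for 1 h at 4°C. Pellets were washed and stored at −80°C in 50 mM Tris-HCl, pH 7.4. ATP hydrolysis (50 µM ATP, HEPES/Ca/Mg pH 7.4) was run with increasing test compound concentrations for 15 min at 37°C. Phosphate was read by malachite green (600 nm); triplicates, n=3.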"}, "[2]": {"conditions": "read-out: % inhibition at 50 µM"}}, "data": [{"smiles": "Cc1cc(Nc2ncc(Cl)c(Nc3ccccc3S(=O)(=O)C(C)C)n2)c(OC(C)C)cc1C1CCNCC1", "note": "[ceritinib, Ceritinib]", "values": [{"measurement": "IC50", "setting": "Membrane-bound CD73", "value": "> 50", "unit": "µM"}, {"measurement": "inhibition at 50 µM", "setting": "Membrane-bound CD73; [2]", "value": 30, "unit": "%"}, {"measurement": "IC50", "setting": "NPP3", "value": "> 50", "unit": "µM"}, {"measurement": "inhibition at 50 µM", "setting": "NPP3; [2]", "value": 1, "unit": "%"}, {"measurement": "IC50", "setting": "NPP5", "value": "> 50", "unit": "µM"}, {"measurement": "inhibition at 50 µM", "setting": "NPP5; [2]", "value": 1, "unit": "%"}, {"measurement": "ATPase activity of cancer cell membranes", "setting": "[1]", "value": "decreased significantly"}]}]}
